{"data": "Published values from different studies", "target": "RAC-beta serine/threonine-protein kinase (AKT2, Homo sapiens, UniProt P31751)", "note": "Protocols differ between the studies behind these lines."}
{"read-out": "binding", "method": "competition with immobilised ligand", "concentration": "0.1 µM", "remaining binding [%]": 99, "Structure (SMILES)": "C[C@@H](c1ccc(-n2cnc3c(N)ncnc32)cc1)N1CCc2nn(C)c(Cc3ccccc3)c2C1=O"}
{"read-out": "cell-free assay", "method": "competition with immobilised ligand", "concentration": "1 µM", "remaining binding [%]": 100, "Structure (SMILES)": "CN(C)CC#Cc1ccc(OCCCc2sc(N3CCc4cccc(C(=O)Nc5nc6ccccc6s5)c4C3)nc2C(=O)O)c(F)c1"}
{"read-out": "binding", "method": "competition with immobilised ligand", "concentration": "1 µM", "remaining binding [%]": 100, "Structure (SMILES)": "C=CC(=O)N1CCC(C(=O)NCC(=O)N2CCN(c3nc(-c4cnc(N)nc4C(F)F)nc(N4CCOCC4)n3)CC2)CC1"}
{"read-out": "binding", "method": "competition with immobilised ligand", "concentration": "1 µM", "remaining binding [%]": 87, "Structure (SMILES)": "O=C(NCCCN1CCOCC1)c1ccc(Nc2nccc(-c3cc4ccccc4s3)n2)cc1"}
{"read-out": "binding", "concentration": "1 µM", "remaining binding [%]": 100, "Structure (SMILES)": "N[C@@H]1CCN(c2nccc(-c3cnn4ncccc34)n2)C1"}
{"read-out": "binding", "method": "competition with immobilised ligand", "concentration": "50 nM", "remaining binding [%]": 100, "Structure (SMILES)": "C[C@@H]1CN(c2ccc3ncc(-c4ccc5[nH]nc(C6CC6)c5c4)n3n2)C[C@H](C)O1"}
{"read-out": "binding", "concentration": "1 µM", "remaining binding [%]": 86, "Structure (SMILES)": "F[C@@H]1CCN(c2nccc(-c3cnn4ncccc34)n2)C1"}
{"read-out": "cell-free assay", "method": "competition with immobilised ligand", "concentration": "1 µM", "remaining binding [%]": 72, "Structure (SMILES)": "CCC(=O)N[C@@H]1CC[C@H](C(=O)N(C)c2ccc(-c3nc4ccccc4o3)cc2)C1"}
{"read-out": "binding", "concentration": "1 µM", "remaining binding [%]": 100, "Structure (SMILES)": "CN(C)c1ncc(F)c(-c2cnn3ncccc23)n1"}
{"read-out": "binding", "method": "competition with immobilised ligand", "concentration": "1 µM", "remaining binding [%]": 100, "Structure (SMILES)": "Nc1ncc2c(n1)-c1c([nH]c3ccc(C#CC4CC4)cc13)CCCC2"}
{"read-out": "binding", "concentration": "1 µM", "remaining binding [%]": 100, "Structure (SMILES)": "COc1ccnn2ncc(-c3ccnc(N(C)C)n3)c12"}
{"read-out": "binding", "method": "competition with immobilised ligand", "concentration": "1 µM", "remaining binding [%]": 100, "Structure (SMILES)": "CCN1CCN(Cc2ccc(C(=O)Nc3ccc(C)c(Oc4ccc5c(c4)CC(=O)N5)c3)cc2C(F)(F)F)CC1"}
{"read-out": "cell-free assay", "method": "competition with immobilised ligand", "concentration": "1 µM", "remaining binding [%]": 89, "Structure (SMILES)": "COc1ccc2c(O[C@@H]3C[C@H]4C(=O)N[C@]5(C(=O)O)CC5/C=C\\CCCCC[C@H](NC(=O)OC5CCCC5)C(=O)N4C3)cc(-c3csc(NC(=O)C(C)C)n3)nc2c1C (stereo partly drawn)"}
{"read-out": "binding", "method": "competition with immobilised ligand", "concentration": "1 µM", "remaining binding [%]": 100, "Structure (SMILES)": "O=C(c1ccc(Nc2nccc(-c3cc4ccccc4s3)n2)cc1)N1CCC(N2CCCC2)CC1"}
{"read-out": "cell-free assay", "method": "competition with immobilised ligand", "concentration": "1 µM", "remaining binding [%]": 88, "Structure (SMILES)": "O=C(O)[C@H]1[C@H](Cn2nnc3ccccc3c2=O)CC[C@@H]1C(=O)c1ccc(OCCC2CCOCC2)cc1"}
{"read-out": "binding", "concentration": "1 µM", "remaining binding [%]": 100, "Structure (SMILES)": "CN(C)c1nccc(-c2cnn3ncccc23)n1"}
{"read-out": "binding", "method": "competition with immobilised ligand", "concentration": "1 µM", "remaining binding [%]": 87, "Structure (SMILES)": "Cc1nc(N2CC[C@@H](O)C2)ncc1-c1cc(C(F)(F)F)cc2[nH]ncc12"}
{"read-out": "binding", "method": "competition with immobilised ligand", "concentration": "1 µM", "remaining binding [%]": 100, "Structure (SMILES)": "CNC(=O)[C@@H]1CC[C@@H](n2c(-c3ccc4cnccc4c3)nc3ccc(C(=O)NCc4cccc(C(N)=O)c4)cc32)C1"}
{"read-out": "binding", "method": "competition with immobilised ligand", "concentration": "1 µM", "remaining binding [%]": 100, "Structure (SMILES)": "O=C(NCC1CCOCC1)c1n[nH]cc1NC(=O)c1c(F)cccc1F"}
{"read-out": "cell-free assay", "method": "competition with immobilised ligand", "concentration": "1 µM", "remaining binding [%]": 93, "Structure (SMILES)": "CCS(=O)(=O)c1cc2cc(C[C@@](O)(CC(C)(C)c3ccc(F)cc3C(N)=O)C(F)(F)F)[nH]c2cn1"}
{"read-out": "binding", "method": "competition with immobilised ligand", "concentration": "1 µM", "remaining binding [%]": 88, "Structure (SMILES)": "O=C(c1ccc(Nc2ncc(Cl)c(-c3cc4ccccc4s3)n2)cc1)N1CCC(N2CCCC2)CC1"}
{"read-out": "binding", "method": "competition with immobilised ligand", "concentration": "10 µM", "remaining binding [%]": 93, "Structure (SMILES)": "N#Cc1ccccc1CSc1nnc2c(n1)[nH]c1ccccc12"}
{"read-out": "binding", "concentration": "1 µM", "remaining binding [%]": 93, "Structure (SMILES)": "C[C@@H]1CCN(c2nccc(-c3cnn4ncccc34)n2)C1"}
{"read-out": "cell-free assay", "method": "competition with immobilised ligand", "concentration": "1 µM", "remaining binding [%]": 100, "Structure (SMILES)": "CCCOc1ccc([C@H]2[C@H](C(=O)O)[C@@H](c3ccc4c(c3)OCO4)CN2CC(=O)Nc2c(CC)cccc2CC)cc1"}
